Laboratory results reported in ChEMBL document CHEMBL2331324, “Synthesis and biological evaluation of guanidino analogues of roscovitine” (Eur J Med Chem, 2013).

Assays:
[1] = biological target: Cyclin-dependent kinase 1/cyclin B1 (Homo sapiens, UniProt P06493); test: Inhibition of recombinant CDK1/cyclin B (unknown origin) using histone H1 as substrate in presence of [gamma-33P]ATP; assay type: protein-complex assay
[2] = biological target: Aurora kinase A/B (Homo sapiens) (UniProt Q96GD4+O14965); test: Activity at Aurora kinase A/B in human MCF7 cells assessed as histone H3 phosphorylation at Ser10 at 100 uM after 24 hrs by flow cytometry relative to untreated control; assay type: cell-based
Aurora kinase A/B (Homo sapiens), sequence (O14965 whole entry, looked up): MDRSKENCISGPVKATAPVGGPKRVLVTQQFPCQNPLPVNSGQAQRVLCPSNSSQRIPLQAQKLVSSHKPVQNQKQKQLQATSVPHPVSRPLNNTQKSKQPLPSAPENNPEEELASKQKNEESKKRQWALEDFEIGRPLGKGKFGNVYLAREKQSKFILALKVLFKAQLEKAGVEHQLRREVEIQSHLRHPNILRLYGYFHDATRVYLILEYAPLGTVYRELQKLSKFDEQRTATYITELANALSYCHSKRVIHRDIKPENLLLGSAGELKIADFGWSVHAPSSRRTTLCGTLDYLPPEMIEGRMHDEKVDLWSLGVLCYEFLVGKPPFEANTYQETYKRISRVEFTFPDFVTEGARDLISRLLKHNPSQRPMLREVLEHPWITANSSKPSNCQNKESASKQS
Aurora kinase A/B (Homo sapiens), sequence (Q96GD4 whole entry, looked up): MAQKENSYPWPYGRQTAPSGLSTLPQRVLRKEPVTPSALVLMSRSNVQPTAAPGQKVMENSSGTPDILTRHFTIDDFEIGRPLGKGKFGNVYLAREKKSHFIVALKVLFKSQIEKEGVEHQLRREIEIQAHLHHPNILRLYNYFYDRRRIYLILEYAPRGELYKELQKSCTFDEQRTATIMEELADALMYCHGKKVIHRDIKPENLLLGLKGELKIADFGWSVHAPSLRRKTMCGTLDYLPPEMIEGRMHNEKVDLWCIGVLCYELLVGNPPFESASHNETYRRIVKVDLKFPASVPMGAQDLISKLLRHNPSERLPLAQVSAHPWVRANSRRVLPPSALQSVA
How it was run: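 Flow cytometry on MCF7 cells exposed 24 h to 100 µM. About one million cells fixed in 90% methanol, rehydrated, and labelled with primary antibody to pH3 Ser10, then an Alexa Fluor 488 secondary. Alexa read at 488/525 nm (ex/em). The value is the fraction of pH3-positive cells in treated cultures divided by that in untreated control.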

MCF7 [3] = test: Cell cycle arrest in human MCF7 cells assessed as accumulation of cells in G2+M phase at 100 uM after 24 hrs by propidium iodide staining based flow cytometry relative to untreated control; assay type: functional
How it was run: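 Flow cytometry on MCF7 cells given 100 µM for 24 h. About one million cells fixed in 90% methanol and rehydrated. DNA stained with propidium iodide, read at 488/575 nm (ex/em). The value is the G2+M fraction of treated cells divided by the G2+M fraction of untreated control cells.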

MCF7 [4] = test: Cytotoxicity against human MCF7 cells assessed as inhibition of cell viability after 72 hrs by calcien AM dye based fluorescence analysis; assay type: functional; conditions: MCF7, 72 h
How it was run: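 MCF7 cells grown in DMEM with 10% FBS, 2 mM glutamine, penicillin and streptomycin at 37 °C and 5% CO2. About 10,000 cells per well, left 4 h, then a concentration range added in triplicate, DMSO ≤0.5% final. After 72 h, 1 µg/ml calcein AM (final) for 1 h; fluorescence read at 485/538 nm. Viability given as % of control; IC50 read graphically from dose-response curves; mean of ≥3 independent experiments.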

[5] = biological target: Cyclin-dependent kinase 2/cyclin E1 (Homo sapiens, UniProt P24941); test: Inhibition of recombinant CDK2/cyclin E (unknown origin) using histone H1 as substrate in presence of [gamma-33P]ATP; assay type: protein-complex assay
[6] = biological target: Cyclin-dependent kinase 2/cyclin E1 (Homo sapiens) (UniProt P24864+P24941); test: Ratio of compound IC50 to roscovitine IC50 for recombinant CDK2/cyclin E (unknown origin); assay type: protein-complex assay
[7] = biological target: Cyclin-dependent kinase 1/cyclin B1 (Homo sapiens) (UniProt P06493+P14635); test: Ratio of compound IC50 to roscovitine IC50 for recombinant CDK1/cyclin B (unknown origin); assay type: protein-complex assay
Cyclin-dependent kinase 1/cyclin B1 (Homo sapiens), sequence (P06493 whole entry, looked up): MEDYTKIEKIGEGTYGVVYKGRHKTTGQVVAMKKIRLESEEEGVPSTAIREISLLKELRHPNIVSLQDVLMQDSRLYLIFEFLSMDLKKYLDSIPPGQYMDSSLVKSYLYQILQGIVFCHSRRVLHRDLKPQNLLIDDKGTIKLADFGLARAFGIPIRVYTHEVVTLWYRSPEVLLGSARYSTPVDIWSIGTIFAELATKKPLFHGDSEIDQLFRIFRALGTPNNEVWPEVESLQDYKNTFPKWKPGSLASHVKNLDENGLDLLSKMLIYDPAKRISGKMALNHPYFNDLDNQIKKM
Cyclin-dependent kinase 1/cyclin B1 (Homo sapiens), sequence (P14635 whole entry, looked up): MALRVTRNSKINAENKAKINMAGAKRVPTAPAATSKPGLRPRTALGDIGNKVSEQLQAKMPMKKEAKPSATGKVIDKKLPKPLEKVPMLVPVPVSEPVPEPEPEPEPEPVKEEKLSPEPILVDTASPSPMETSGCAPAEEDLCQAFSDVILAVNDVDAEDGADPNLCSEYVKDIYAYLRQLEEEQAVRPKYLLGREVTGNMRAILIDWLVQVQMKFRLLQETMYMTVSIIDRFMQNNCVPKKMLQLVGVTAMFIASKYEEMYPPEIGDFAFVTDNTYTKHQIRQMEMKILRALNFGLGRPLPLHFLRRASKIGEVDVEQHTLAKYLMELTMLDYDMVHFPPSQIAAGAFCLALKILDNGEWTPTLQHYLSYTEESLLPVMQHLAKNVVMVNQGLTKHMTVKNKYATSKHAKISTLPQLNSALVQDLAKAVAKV

MCF7 [8] = test: Ratio of compound IC50 to roscovitine IC50 for human MCF7 cells after 72 hrs by calcien AM dye based fluorescence analysis; assay type: functional

Cyclin-dependent kinase 1/cyclin B1, sequence (P06493 whole entry): as the sequence (P06493 whole entry, looked up) above
Cyclin-dependent kinase 1/cyclin B1, sequence (P14635 whole entry, further chain): as the sequence (P14635 whole entry, looked up) above

Row | SMILES | IC50 [1] [µM] | Ratio [2] | Ratio (MCF7 [3]) | IC50 (MCF7 [4]) [µM] | IC50 [5] [µM] | Ratio IC50 [6] | Ratio IC50 [7] | Ratio IC50 (MCF7 [8])
1 | CC(C)[C@@H](N)COc1nc(NC(=N)N)c2ncn(C(C)C)c2n1 | 15.6 | 0.39 | 2.1 | 79.4 | 8 | – | – | –
2 | CCn1cnc2c(NC(=N)N)nc(N)nc21 | 12.6 | 0.1 | 1.6 | 54.3 | 1.7 | 5 | 5 | 2
3 | CC(C)n1cnc2c(NC(=N)N)nc(NCCCCCCO)nc21 | 4.2 | 0.33 | 2 | 5.2 | 1.6 | – | – | –
4 | N=C(N)Nc1nc(N)nc2c1ncn2CCO | > 100 | – | 0.9 | > 100 | > 100 | – | – | –
5 | N=C(N)Nc1nc(N)nc2c1ncn2CCN | > 50 | – | 1 | > 100 | > 100 | – | – | –
6 | CC(C)n1cnc2c(NC(=N)N)nc(NCCCO)nc21 | 4.1 | 0.18 | 2.5 | 8.8 | 0.18 | – | – | –
7 | CC(C)n1cnc2c(NC(=N)N)nc(OC[C@H]3CCCN3)nc21 | 81.5 | – | 1.3 | > 100 | 23.6 | – | – | –
8 | CC[C@H](N)COc1nc(NC(=N)N)c2ncn(C(C)C)c2n1 | 8.1 | 0.07 | 1.5 | 16.3 | 6.2 | – | – | –
9 | CCCn1cnc2c(NC(=N)N)nc(N)nc21 | 55.9 | 6.71 | 4 | 36.5 | 10.7 | – | – | –
10 | [N-]=[N+]=NCCn1cnc2c(NC(=N)N)nc(N)nc21 | > 100 | – | 1.4 | > 100 | 74.9 | – | – | –
11 | CC(C)n1cnc2c(NC(=N)N)nc(N3CCC[C@H]3CO)nc21 | 1.5 | 0.11 | 1.7 | 6.2 | 0.16 | – | – | –
12 | CC(C)[C@@H](CO)Nc1nc(NC(=N)N)c2ncn(C(C)C)c2n1 | 1.1 | 0.09 | 1.8 | 2.1 | 0.071 | – | – | –
13 | Cn1cnc2c(NC(=N)N)ncnc21 | > 100 | – | 1 | > 100 | > 100 | – | – | –
14 | CC(C)n1cnc2c(NC(=N)N)nc(OC[C@@H]3CCCN3)nc21 | > 100 | 0.8 | 1.7 | > 100 | 25.2 | – | – | –
15 | CC(C)n1cnc2c(NC(=N)N)nc(NC3CC3)nc21 | 6.4 | 0.17 | 2.4 | 5.4 | 0.5 | – | – | –
16 | CC(C)[C@H](CO)Nc1nc(NC(=N)N)c2ncn(C(C)C)c2n1 | 2 | 0.13 | 2.3 | 10.5 | 0.14 | – | – | –
17 | CC(C)[C@H](N)COc1nc(NC(=N)N)c2ncn(C(C)C)c2n1 | 1.1 | 0.09 | 1.7 | 3.4 | 1.8 | – | – | –
18 | CN(C)c1nc(N)nc2c1ncn2CCN=[N+]=[N-] | > 100 | – | 1 | > 100 | > 100 | – | – | –
19 | CC(C)n1cnc2c(NC(=N)N)nc(N3CCC[C@@H]3CO)nc21 | 6.2 | 0.1 | 2 | 20.4 | 0.67 | – | – | –
20 | CC[C@@H](N)COc1nc(NC(=N)N)c2ncn(C(C)C)c2n1 | 47.6 | 1.08 | 0.8 | > 100 | 13.3 | – | – | –
21 | Cn1cnc2c(NC(=N)N)nc(N)nc21 | 38.2 | 0.81 | 1.5 | > 100 | 6.8 | – | – | –
22 | CCn1cnc2c(N)nc(N)nc21 | 37.5 | – | 1.2 | > 100 | 7.9 | – | – | –
23 | CC(C)n1cnc2c(N)nc(N)nc21 | 64.9 | – | 0.9 | > 100 | 22.2 | – | – | –
24 | CC(C)n1cnc2c(NC(=N)N)nc(NCCO)nc21 | 15.1 | 0.15 | 2.9 | 12.4 | 0.82 | – | – | –
25 | N=C(N)Nc1nc(N)nc2c1ncn2CC(F)(F)F | > 100 | – | 0.8 | > 100 | > 100 | – | – | –
26 | CC(C)n1cnc2c(NC(=N)N)nc(N)nc21 | 14.8 | 0.18 | 2 | 97.2 | 1.3 | 5 | 5 | 4
27 | CC[C@H](CO)Nc1nc(NCc2ccccc2)c2ncn(C(C)C)c2n1 [SELICICLIB] | – | – | – | 20.2 | – | – | – | –
28 | CC(C)Cn1cnc2c(NC(=N)N)nc(N)nc21 | > 100 | 7 | 3.5 | 96.6 | 66.5 | – | – | –
